In PMC9414273 (Clinical Cancer Research, 2021):
Like-named read-outs stand apart in the source and are kept apart here.

Legend:
[1] = test system: patients with advanced or metastatic cancers; experiment: Antitumor activity; assay type: in vivo, human; conditions: for median PFS: advanced cancers
[2] = test system: T-cell proliferation; conditions: preclinical; cited from earlier work
[3] = test system: patients with grade 4 glioma; experiment: Antitumor activity; assay type: in vivo, human
Procedure, shortened: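 Patients with grade 4 glioma (IDH1/2-mutant or IDH wild-type) got oral test compound twice daily in 28-day cycles: dose escalation on 2w/2w or 3w/1w, expansion at 50 mg 2w/2w. RANO response by CT or MRI at baseline and days 22–28 of every other cycle until confirmed progression or withdrawal. CR/PR confirmed and reported as frequency. PFS and OS by Kaplan–Meier.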

[4] = Plasma pharmacokinetics of LY3200882; assay type: in vivo, human
Procedure, shortened: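 Oral test compound twice daily on 2w/2w or 3w/1w schedules, 5–50 mg. Plasma measured by validated LC-MS/MS. Cmax, tmax, AUC, CL/F and V/F estimated noncompartmentally. Dose proportionality tested by a power model on log-transformed Cmax and AUC with dose as fixed effect. Steady state and accumulation inferred from t1/2.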

[5] = test system: 4T1-luciferase–positive preclinical tumor models of triple-negative breast cancer; conditions: in vitro and in vivo; cited from earlier work
[6] = test system: patients with advanced cancer; experiment: Safety and tolerability: treatment-emergent adverse events; assay type: in vivo, human
Procedure, shortened: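 Patients aged 18 or over with ECOG 0–1 got oral test compound twice daily, 2w/2w or 3w/1w per 28-day cycle, in a 3+3 escalation. Each dose level had at least 3 DLT-evaluable patients. AEs graded by CTCAE v4.03, and investigators judged relation to treatment. AE frequency and percentage given per arm for all patients dosed.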

[7] = cited from earlier work; for NOAEL daily AUC threshold for cardiotoxicity: established preclinically in rats and dogs
[8] = test system: patients with pancreatic cancer; conditions: patients with treatment-naïve advanced pancreatic cancer; cited from earlier work
[9] = of a total of 139 patients, LY3200882-based therapies
[10] = schedule A 2w/2w escalation (N = 30)
[11] = schedule B 3w/1w escalation (N = 32)
[12] = grade 4 glioma expansion, RP2D 2w/2w (N = 40)
[13] = single patient, IDH WT grade 4 glioma, monotherapy 50 mg twice a day 2w/2w
[14] = Any grade, Japanese cohort (N = 9)
[15] = Any grade, grade 4 glioma expansion, RP2D 2w/2w (N = 40)
[16] = Any grade, schedule A 2w/2w escalation (N = 30)
[17] = Any grade, schedule B 3w/1w escalation (N = 32)
[18] = Grade ≥3, Japanese cohort (N = 9)
[19] = Grade ≥3, grade 4 glioma expansion, RP2D 2w/2w (N = 40)
[20] = Grade ≥3, schedule A 2w/2w escalation (N = 30)
[21] = Grade ≥3, schedule B 3w/1w escalation (N = 32)

CC(C)(O)c1cc(Nc2cc(Oc3cn(C4CC4)nc3C3CCOCC3)ccn2)ccn1 [LY3200882]
median OS ([1]; 35 mg twice a day 3w/1w (8 patients), 95% CI 2.6–NE): 4.0 months | median OS ([1]; 50 mg twice a day 2w/2w (17 patients), 95% CI 1.2–11.4): 6.1 months | Best overall response: CR ([1]; Japanese cohort (N = 9)): 0 (0) n (%) | Best overall response: Nonevaluable ([1]; Japanese cohort (N = 9)): 1 (11) n (%) | Best overall response: PR ([1]; Japanese cohort (N = 9)): 0 (0) n (%) | Best overall response: Progressive disease ([1]; Japanese cohort (N = 9)): 8 (89) n (%) | Best overall response: SD ([1]; Japanese cohort (N = 9)): 0 (0) n (%) | DCR (CR/PR/SD) ([1]; Japanese cohort (N = 9)): 0 (0) n (%) | ORR (CR/PR) ([1]; Japanese cohort (N = 9)): 0 (0) n (%) | median PFS ([1]; 35 mg twice a day 3w/1w (n = 8), 95% CI 0.8–2.6): 1.7 months | median PFS ([1]; 50 mg twice a day 2w/2w (n = 17), 95% CI 0.9–2.0): 1.8 months | Patients who achieved radiologic CR/PR [1, 9]: 11 patients | Patients who had SD [1, 9]: 28 patients | DCR ([1]; overall study population): 28.1% | Best overall response: CR [1, 10]: 0 (0) n (%) | Best overall response: Nonevaluable [1, 10]: 8 (27) n (%) | Best overall response: PR [1, 10]: 1 (3) n (%) | Best overall response: Progressive disease [1, 10]: 15 (50) n (%) | Best overall response: SD [1, 10]: 6 (20) n (%) | DCR (CR/PR/SD) [1, 10]: 7 (23) n (%) | ORR (CR/PR) [1, 10]: 1 (3) n (%) | Best overall response: CR [1, 11]: 0 (0) n (%) | Best overall response: Nonevaluable [1, 11]: 4 (13) n (%) | Best overall response: PR [1, 11]: 1 (3) n (%) | Best overall response: Progressive disease [1, 11]: 20 (63) n (%) | Best overall response: SD [1, 11]: 7 (22) n (%) | DCR (CR/PR/SD) [1, 11]: 8 (25) n (%) | ORR (CR/PR) [1, 11]: 1 (3) n (%) | Immunomodulatory effects [2]: induction of T-cell proliferation | Duration of response (RANO PR) ([3]; dose escalation, 1 patient IDH 1–mutant grade 4 glioma, 3w/1w schedule): 3.9 months | Duration of response (RANO PR) ([3]; dose escalation, 1 patient IDH WT grade 4 glioma, 2w/2w schedule): 19 months | Duration of response (RANO PR) ([3]; dose-expansion arm, 1 patient IDH WT grade 4 glioma, 50 mg twice a day 2w/2w): 5.6 months | median OS ([3]; dose-expansion arm, 15 patients with recurrent IDH mutant grade 4 glioma, 95% CI 7.3–NE): 10.6 months | median OS ([3]; dose-expansion arm, 25 patients with IDH WT grade 4 glioma, 95% CI 4.6–9.7): 8.2 months | median PFS ([3]; dose-expansion arm, IDH mutant, 95% CI 1.3–1.8): 1.7 months | Best overall response: CR [3, 12]: 0 (0) n (%) | Best overall response: Nonevaluable [3, 12]: 7 (18) n (%) | Best overall response: PR [3, 12]: 1 (3) n (%) | Best overall response: Progressive disease [3, 12]: 26 (65) n (%) | Best overall response: SD [3, 12]: 6 (15) n (%) | DCR (CR/PR/SD) [3, 12]: 7 (18) n (%) | ORR (CR/PR) [3, 12]: 1 (3) n (%) | Time remained on trial [3, 13]: 30.4 months | Tumor reduction by RANO assessment [3, 13]: 94% | PK profile linearity ([4]; 5- to 50-mg dose range): linear with dose and time | Doses after which steady state would be achieved ([4]; based on the short t1/2): 2 doses | Time at which peak concentration was reached after administration ([4]; oral, patients): 2 h | mean CL/F ([4]; oral, patients): 57.3 L/h | mean V/F ([4]; oral, patients): 559 L | Accumulation ratio ([4]; steady state, twice a day, based on the short t1/2): 1.4 fold | Effect on its own metabolism ([4]; suggested by PK constant over time): neither an inhibitor nor an inducer of its own metabolism | Effect on tumors in 4T1 models [5]: durable tumor regression | Dose-limiting toxicities ([6]; 2w/2w and 3w/1w schedules): not observed | Recommended phase II dose (RP2D) ([6]; 2w/2w schedule): 50 mg twice a day | Recommended phase II dose (RP2D) ([6]; 3w/1w schedule): 35 mg twice a day | ALT increased (study treatment-related AE) [6, 14]: 1 (11) n (%) | Anemia (study treatment-related AE) [6, 14]: 1 (11) n (%) | Fatigue (study treatment-related AE) [6, 14]: 0 (0) n (%) | Nausea (study treatment-related AE) [6, 14]: 1 (11) n (%) | Subjects with ≥1 TEAE related to study treatment [6, 14]: 3 (33) n (%) | ALT increased (study treatment-related AE) [6, 15]: 0 (0) n (%) | Anemia (study treatment-related AE) [6, 15]: 0 (0) n (%) | Fatigue (study treatment-related AE) [6, 15]: 4 (10) n (%) | Nausea (study treatment-related AE) [6, 15]: 0 (0) n (%) | Subjects with ≥1 TEAE related to study treatment [6, 15]: 10 (25) n (%) | ALT increased (study treatment-related AE) [6, 16]: 0 (0) n (%) | Anemia (study treatment-related AE) [6, 16]: 1 (3) n (%) | Fatigue (study treatment-related AE) [6, 16]: 0 (0) n (%) | Nausea (study treatment-related AE) [6, 16]: 1 (3) n (%) | Subjects with ≥1 TEAE related to study treatment [6, 16]: 10 (33) n (%) | ALT increased (study treatment-related AE) [6, 17]: 2 (6) n (%) | Anemia (study treatment-related AE) [6, 17]: 1 (3) n (%) | Fatigue (study treatment-related AE) [6, 17]: 1 (3) n (%) | Nausea (study treatment-related AE) [6, 17]: 1 (3) n (%) | Subjects with ≥1 TEAE related to study treatment [6, 17]: 10 (31) n (%) | ALT increased (study treatment-related AE) [6, 18]: 0 (0) n (%) | Anemia (study treatment-related AE) [6, 18]: 0 (0) n (%) | Fatigue (study treatment-related AE) [6, 18]: 0 (0) n (%) | Nausea (study treatment-related AE) [6, 18]: 0 (0) n (%) | Subjects with ≥1 TEAE related to study treatment [6, 18]: 0 (0) n (%) | ALT increased (study treatment-related AE) [6, 19]: 0 (0) n (%) | Anemia (study treatment-related AE) [6, 19]: 0 (0) n (%) | Fatigue (study treatment-related AE) [6, 19]: 0 (0) n (%) | Nausea (study treatment-related AE) [6, 19]: 0 (0) n (%) | Subjects with ≥1 TEAE related to study treatment [6, 19]: 0 (0) n (%) | ALT increased (study treatment-related AE) [6, 20]: 0 (0) n (%) | Anemia (study treatment-related AE) [6, 20]: 0 (0) n (%) | Fatigue (study treatment-related AE) [6, 20]: 0 (0) n (%) | Nausea (study treatment-related AE) [6, 20]: 0 (0) n (%) | Subjects with ≥1 TEAE related to study treatment [6, 20]: 0 (0) n (%) | ALT increased (study treatment-related AE) [6, 21]: 0 (0) n (%) | Anemia (study treatment-related AE) [6, 21]: 0 (0) n (%) | Fatigue (study treatment-related AE) [6, 21]: 0 (0) n (%) | Nausea (study treatment-related AE) [6, 21]: 0 (0) n (%) | Subjects with ≥1 TEAE related to study treatment [6, 21]: 0 (0) n (%) | Cardiovascular AEs ([6]; LY3200882 as monotherapy): no cardiovascular AEs were observed | Deaths related to study treatment ([6]; overall): none | Patients with SAEs related to study drug ([6]; overall, 3 patients, only in combination expansion arms): 2.2% | Patients with at least 1 serious AE (SAE) ([6]; overall, 24 patients): 17.3% | Deaths reported in the study ([6]; overall, 63 deaths): 45.3% | Patients with TEAEs that were study-treatment (LY3200882) related ([6]; overall, all arms, 55 patients): 39.6% | Patients who experienced ≥1 TEAE ([6]; overall, all arms, 130 of 139 treated patients): 93.5% | NOAEL daily AUC threshold for cardiotoxicity ([7]; 2w/2w schedule): 3.4 mg X h/L | NOAEL daily AUC threshold for cardiotoxicity ([7]; 3w/1w schedule): 1.56 mg X h/L | NOAEL for cardiotoxicity (AUC) ([7]; nonclinical toxicology studies): 3.4 mg X hours/L

FOLFIRINOX
ORR [8]: 31.6%
